The source made the active and inactive calls.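 The calls were made as follows: active = fitted curve climbs past 10% caspase activation, relative to the positive control, at or below the top valid tested dose; inactive = the rest, including activity in the opposite direction.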

Test system in one assay: not listed separately
The assay is described as follows: A1 inhibitor-induced caspase activation in BIM-primed MEFs, dose response, cell-based, MEF A1-2A-BIM, luminescence, dry powder, set 4 (AID 504347). The note with it: MEF A1-2A-BIM cells, caspase-3/7 luminescence; at 35 µM (top of the series). An outline of the steps:
(§1)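 Evaluation: caspase activation from luminescence rise; Material: mouse embryonic fibroblasts co-expressing A1-2A-BIM construct; Input: 2500 cells per well; Technique: luminescence with DEVD-luciferin caspase-3/7 reagent, reduced-crosstalk aperture for some reads; Times: 3 h compound at 37 °C, 1 h reagent at RT; Medium: RPMI-1640, 10% FBS.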
Regarding `Cc1ccc(Sc2c(Sc3ccc(C)cc3)c3ccccc3n(C)c2=O)cc1`, the caspase activation was -0.138% (inactive).
On the same count and under the same terms, then `C/C(=N\Nc1nc(N2CCCCC2)nc(N2CCCCC2)n1)c1ccc(F)cc1`, with 0.602% (inactive); and `COc1ccc(CCNc2nc(N3CCOCC3)nc(N3CCOCC3)n2)cc1OC`, with 4.68% (inactive).

The subject of the next assay is MEF A1-2A-BIM cells, caspase-3/7 luminescence. The assay is described as above.
Conditions: not given
In outline: as §1
Turning to `O=c1c([N+](=O)[O-])c(Cl)c2ccccc2n1Cc1ccccc1`, the AC10 was 2.53 µM.
Still for that read-out and setting: to `Cn1c(=O)c([N+](=O)[O-])c(Cl)c2ccccc21` belongs 0.96 µM.
Same read-out and setting: then `O=C(COc1ccc(Cl)cc1Cl)NNc1nc(N2CCOCC2)nc(N2CCOCC2)n1`, with 28.5 µM; and `Cn1c(=O)c([N+](=O)[O-])c(-n2cnc3ccccc32)c2ccccc21`, with 8.18 µM.
Same read-out and setting: to `COCCn1c(=O)c([N+](=O)[O-])c(Sc2ccc(C)cc2)c2ccccc21` belongs 6.43 µM; to `COCCn1c(=O)c(Sc2ccc(C)cc2)c(Sc2ccc(C)cc2)c2ccccc21`, 20.2 µM.
As to `CCn1c(=O)c([N+](=O)[O-])c(Sc2ccc(C)cc2)c2ccccc21`, the AC10 was 15 µM.
Take `Cc1ccc(Sc2c([N+](=O)[O-])c(=O)n(Cc3ccccc3)c3ccccc23)cc1`: the AC10 is 17.8 µM.
As to `O=c1[nH]c2ccccc2c(Cl)c1[N+](=O)[O-]`, the AC10 is 2.8 µM.

(Values after PubChem BioAssay AID504347 (Broad Institute, 2011).)
